Active and inactive are the calls of the source. The rule behind the calls is not given here.
How the values were obtained:
LNCaP [1] = assay: Induction of PHLPP1 localization to human LNCAP cell membrane at 5 uM after 24 hrs by immunofluorescence staining analysis; format: functional, cell-based
Method in brief: (§1)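 LNCaP cells on poly-L-lysine-coated surfaces, treated in serum-free medium for 24 h. Fixed in 4% formaldehyde, permeabilized with 0.1% Triton X-100, blocked in 1% FBS, primary antibody (1:300) overnight, then Alexa Fluor secondary 2 h; DAPI nuclei; confocal imaging with cross-sectional fluorescence intensity analysis.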

PC-3 [2] = assay: In vivo antitumor efficacy in human PC3 cells xenografted athymic nude mouse assessed as decrease in phosphorylation of MDM2 in tumor at 50 mg/kg, ip for 21 days relative to vehicle treated control; format: functional, organism-based; set-up: dose 50 mg/kg
Method in brief: (§2)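 Athymic nude mice given PC-3 cells sc (1 × 10⁶ per mouse); at about 50 mm³, randomized (n = 7) and dosed once daily for 21 days either ip at 50 mg/kg (vehicle saline/PEG400/DMSO/Tween 80, 65:20:10:5) or by oral gavage at 100 mg/kg (vehicle 0.5% methylcellulose/0.1% Tween 80 in water). Tumor volume measured weekly by calipers (width² × length × 0.52); phospho-proteins checked by Western blotting of tumor lysates.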

LNCaP [3] = assay: Antiproliferative activity against human LNCAP cells assessed as suppression of cell viability after 24 hrs by MTT assay; format: functional, cell-based
Method in brief: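 LNCaP cells seeded at 5000/well on poly-L-lysine-coated plates in 10% FBS; 24 h later exposed to agents in serum-free medium for 24 h. Viability expressed as percent of vehicle control; IC50 derived.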

PC-3 [4] = assay: Antiproliferative activity against human PTEN-negative PC3 cells assessed as suppression of cell viability after 24 hrs by MTT assay in serum free medium; format: functional, cell-based
PC-3 [5] = assay: In vivo antitumor efficacy in human PC3 cells xenografted athymic nude mouse assessed as decrease in phosphorylation of IKK in tumor at 50 mg/kg, ip for 21 days relative to vehicle treated control; format: functional, organism-based; set-up: dose 50 mg/kg; method in brief: as §2
[6] = biological target: T1, PH domain leucine-rich repeat-containing protein phosphatase 1 (Homo sapiens, UniProt O60346); details: LNCaP, 2.5 to 25 uM
[7] = biological target: T1, PH domain leucine-rich repeat-containing protein phosphatase 1; assay: Binding affinity to GST-tagged PH domain of PHLPP1 (unknown origin) by surface Plasmon resonance spectroscopy
Method in brief: (§3)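 SPR: GST-tagged PH domain fusion protein immobilized on CM5 chip by amine coupling to about 17000 RU. Analyte injected at 1–20 µM at 30 µL/min; DMSO in samples and running buffer ≤1% (v/v). Kd obtained from sensorgram fitting.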

[8] = biological target: T1, PH domain leucine-rich repeat-containing protein phosphatase 1; assay: Inhibition of PHLPP1-mediated reduction in phosphorylation of Akt at Thr308 in human LNCAP cells after 24 hrs by Western blot analysis; format: cell-based
Method in brief: (§4)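 LNCaP or PC-3 cells treated at various concentrations for 24 h in serum-free medium. Lysed in SDS buffer (50 mM Tris pH 8, 10 mM EDTA, 1% SDS, protease inhibitors); equal protein run on SDS-PAGE and transferred to nitrocellulose. Primary antibodies 1:1000 overnight at 4 °C, HRP secondary 1:2000; detected by ECL.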

[9] = biological target: T1, PH domain leucine-rich repeat-containing protein phosphatase 1; assay: Inhibition of PHLPP1-mediated reduction in phosphorylation of IKK in human LNCAP cells after 24 hrs by Western blot analysis; format: cell-based; method in brief: as §4
PC-3 [10] = assay: In vivo antitumor efficacy in human PC3 cells xenografted athymic nude mouse assessed as inhibition of tumor growth at 100 mg/kg, po for 21 days relative to vehicle treated control; format: functional, organism-based; set-up: dose 100 mg/kg; method in brief: as §2
PC-3 [11] = assay: In vivo antitumor efficacy in human PC3 cells xenografted athymic nude mouse assessed as inhibition of tumor growth at 50 mg/kg, ip for 21 days relative to vehicle treated control; format: functional, organism-based; set-up: dose 50 mg/kg; method in brief: as §2
[12] = biological target: RAC-alpha serine/threonine-protein kinase (Homo sapiens, UniProt P31749); assay: Binding affinity to GST-tagged PH domain of AKT (unknown origin) by surface Plasmon resonance spectroscopy; method in brief: as §3
LNCaP [13] = assay: Induction of PHLPP1 localization to human LNCAP cell membrane after 24 hrs by immunofluorescence staining analysis; format: functional, cell-based; method in brief: as §1
PC-3 [14] = assay: In vivo antitumor efficacy in human PC3 cells xenografted athymic nude mouse assessed as decrease in phosphorylation of IKK in tumor at 100 mg/kg, po for 21 days relative to vehicle treated control; format: functional, organism-based; set-up: dose 100 mg/kg; method in brief: as §2
PC-3 [15] = assay: In vivo antitumor efficacy in human PC3 cells xenografted athymic nude mouse assessed as decrease in phosphorylation of Akt at Thr308 in tumor at 50 mg/kg, ip for 21 days relative to vehicle treated control; format: functional, organism-based; set-up: dose 50 mg/kg; method in brief: as §2
[16] = biological target: T1, PH domain leucine-rich repeat-containing protein phosphatase 1; assay: Inhibition of PHLPP1-mediated reduction in phosphorylation of MDM2 in human LNCAP cells after 24 hrs by Western blot analysis; format: cell-based; method in brief: as §4
LNCaP [17] = assay: Induction of Akt localization to human LNCAP cell membrane at 5 uM after 24 hrs by immunofluorescence staining analysis; format: functional, cell-based; method in brief: as §1
[18] = biological target: T1, PH domain leucine-rich repeat-containing protein phosphatase 1; assay: Inhibition of PHLPP1-mediated reduction in phosphorylation of Akt at Thr308 in human PC3 cells after 24 hrs by Western blot analysis; format: cell-based; details: PC-3; method in brief: as §4
PC-3 [19] = assay: In vivo antitumor efficacy in human PC3 cells xenografted athymic nude mouse assessed as decrease in phosphorylation of Akt at Ser473 in tumor at 50 mg/kg, ip for 21 days relative to vehicle treated control; format: functional, organism-based; set-up: dose 50 mg/kg; method in brief: as §2
LNCaP [20] = assay: Induction of ILK localization to human LNCAP cell membrane at 5 uM after 24 hrs by immunofluorescence staining analysis; format: functional, cell-based; method in brief: as §1
Scaffold protein ILK = biological target: T2, Scaffold protein ILK (Homo sapiens, UniProt Q13418); assay: Binding affinity to GST-tagged PH domain of ILK (unknown origin) by surface Plasmon resonance spectroscopy; method in brief: as §3
T2 sequence (Q13418 whole entry): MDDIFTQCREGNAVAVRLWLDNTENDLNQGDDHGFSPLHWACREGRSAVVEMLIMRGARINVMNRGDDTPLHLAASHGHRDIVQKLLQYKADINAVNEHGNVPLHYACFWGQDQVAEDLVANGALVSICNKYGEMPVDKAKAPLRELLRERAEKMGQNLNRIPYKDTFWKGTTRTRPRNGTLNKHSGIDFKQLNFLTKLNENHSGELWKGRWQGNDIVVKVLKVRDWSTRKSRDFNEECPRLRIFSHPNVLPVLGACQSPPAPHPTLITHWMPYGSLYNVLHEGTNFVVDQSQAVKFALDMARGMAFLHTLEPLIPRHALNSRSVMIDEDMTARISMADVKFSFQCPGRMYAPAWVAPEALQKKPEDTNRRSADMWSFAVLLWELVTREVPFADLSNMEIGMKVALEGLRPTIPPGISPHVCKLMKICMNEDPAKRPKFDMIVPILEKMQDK

PC-3 [21] = assay: In vivo antitumor efficacy in human PC3 cells xenografted athymic nude mouse assessed as decrease in phosphorylation of MDM2 in tumor at 100 mg/kg, po for 21 days relative to vehicle treated control; format: functional, organism-based; set-up: dose 100 mg/kg; method in brief: as §2
LNCaP [22] = assay: Induction of Akt localization to human LNCAP cell membrane after 24 hrs by immunofluorescence staining analysis; format: functional, cell-based; method in brief: as §1
LNCaP [23] = assay: Induction of Akt-PHLPP1 complex to human LNCAP cell membrane after 24 hrs by immunofluorescence staining analysis; format: functional, cell-based
PrEC = assay: Antiproliferative activity against human PrEC cells assessed as suppression of cell viability after 24 hrs by MTT assay in serum free medium; format: cell-based

T1 sequence (O60346 whole entry, the tested form may be a part): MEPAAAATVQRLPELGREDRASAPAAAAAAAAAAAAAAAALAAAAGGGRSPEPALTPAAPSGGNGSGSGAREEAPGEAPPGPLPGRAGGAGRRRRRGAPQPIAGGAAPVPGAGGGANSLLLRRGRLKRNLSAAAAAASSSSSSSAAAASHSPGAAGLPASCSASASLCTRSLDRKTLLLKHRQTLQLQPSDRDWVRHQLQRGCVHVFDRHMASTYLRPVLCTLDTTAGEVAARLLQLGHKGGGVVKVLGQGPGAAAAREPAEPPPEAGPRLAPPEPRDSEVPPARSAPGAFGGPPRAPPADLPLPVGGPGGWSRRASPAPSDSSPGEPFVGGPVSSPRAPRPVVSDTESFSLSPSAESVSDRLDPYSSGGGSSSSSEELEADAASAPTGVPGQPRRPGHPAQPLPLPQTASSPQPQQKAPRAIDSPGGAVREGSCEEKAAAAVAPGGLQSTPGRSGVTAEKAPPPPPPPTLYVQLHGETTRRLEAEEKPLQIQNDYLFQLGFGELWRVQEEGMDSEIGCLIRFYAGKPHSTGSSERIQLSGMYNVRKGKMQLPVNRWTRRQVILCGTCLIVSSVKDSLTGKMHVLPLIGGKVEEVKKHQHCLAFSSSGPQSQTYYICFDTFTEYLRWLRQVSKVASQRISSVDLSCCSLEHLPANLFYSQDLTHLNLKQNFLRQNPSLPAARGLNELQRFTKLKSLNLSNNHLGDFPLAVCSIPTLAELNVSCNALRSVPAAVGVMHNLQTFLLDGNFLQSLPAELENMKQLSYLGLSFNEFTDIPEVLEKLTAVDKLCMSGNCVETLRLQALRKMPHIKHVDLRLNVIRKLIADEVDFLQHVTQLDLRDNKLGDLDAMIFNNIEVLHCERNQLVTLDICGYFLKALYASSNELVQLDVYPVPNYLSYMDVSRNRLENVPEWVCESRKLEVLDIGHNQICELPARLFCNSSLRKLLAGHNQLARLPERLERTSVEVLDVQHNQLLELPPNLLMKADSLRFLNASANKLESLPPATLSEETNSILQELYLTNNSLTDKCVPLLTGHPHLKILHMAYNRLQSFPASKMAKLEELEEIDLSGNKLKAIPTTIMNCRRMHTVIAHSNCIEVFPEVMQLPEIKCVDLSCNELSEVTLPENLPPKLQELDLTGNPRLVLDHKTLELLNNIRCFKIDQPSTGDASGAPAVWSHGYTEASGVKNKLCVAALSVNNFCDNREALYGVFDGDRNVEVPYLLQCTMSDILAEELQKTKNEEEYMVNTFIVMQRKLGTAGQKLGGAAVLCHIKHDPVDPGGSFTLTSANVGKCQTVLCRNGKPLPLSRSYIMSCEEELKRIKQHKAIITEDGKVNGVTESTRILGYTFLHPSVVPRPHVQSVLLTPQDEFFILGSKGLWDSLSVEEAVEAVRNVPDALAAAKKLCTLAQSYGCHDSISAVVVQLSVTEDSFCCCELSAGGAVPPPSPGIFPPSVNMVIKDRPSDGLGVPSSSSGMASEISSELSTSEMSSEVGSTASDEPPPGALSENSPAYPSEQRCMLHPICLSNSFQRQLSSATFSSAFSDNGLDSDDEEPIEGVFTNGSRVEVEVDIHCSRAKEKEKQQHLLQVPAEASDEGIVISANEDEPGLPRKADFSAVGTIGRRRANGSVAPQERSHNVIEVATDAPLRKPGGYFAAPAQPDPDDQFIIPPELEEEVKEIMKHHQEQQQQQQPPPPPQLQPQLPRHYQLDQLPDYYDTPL
Chain of RAC-alpha serine/threonine-protein kinase (P31749 whole entry, the tested form may be a part): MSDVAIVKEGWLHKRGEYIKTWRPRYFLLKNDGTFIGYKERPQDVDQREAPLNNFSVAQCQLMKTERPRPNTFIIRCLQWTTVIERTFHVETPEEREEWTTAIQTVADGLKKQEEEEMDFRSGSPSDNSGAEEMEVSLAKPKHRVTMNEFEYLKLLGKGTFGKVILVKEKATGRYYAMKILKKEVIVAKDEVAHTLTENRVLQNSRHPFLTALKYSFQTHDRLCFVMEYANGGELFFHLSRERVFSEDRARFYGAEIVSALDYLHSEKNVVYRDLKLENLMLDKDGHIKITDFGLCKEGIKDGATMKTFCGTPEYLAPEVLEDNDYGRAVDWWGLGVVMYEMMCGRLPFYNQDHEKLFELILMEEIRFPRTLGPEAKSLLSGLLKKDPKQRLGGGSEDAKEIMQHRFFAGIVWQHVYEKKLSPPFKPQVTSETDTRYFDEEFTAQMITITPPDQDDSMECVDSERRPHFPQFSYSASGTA

## Cc1c(S(N)(=O)=O)cc2c(c1C)OC(C)(CCCC(C)C)CC2 (stereo not given)
LNCaP [1]
  Activity: Active
PC-3 [2]
  inhibition: Active
LNCaP [3]
  IC50: 3000 nM
PC-3 [4]
  Activity: Active
PC-3 [5]
  inhibition: Active
[6]
  inhibition: Active
[7]
  Kd: 720 nM
[8]
  inhibition: inactive
[9]
  inhibition: Dose-dependent effect
PC-3 [10]
  Activity: Active
PC-3 [11]
  Activity: Active
[12]
  Kd: 200 nM
LNCaP [13]
  Activity: Dose-dependent effect
PC-3 [14]
  Activity: Active
PC-3 [15]
  inhibition: inactive
[16]
  inhibition: Dose-dependent effect
LNCaP [17]
  Activity: Active
[18]
  inhibition: inactive
PC-3 [19]
  inhibition: Active
LNCaP [20]
  Activity: inactive
Scaffold protein ILK
  Kd: 6200 nM
PC-3 [21]
  Activity: Active
LNCaP [22]
  Activity: Dose-dependent effect
LNCaP [23]
  Activity: Dose-dependent effect
PrEC
  Activity: Non-toxic
